This note sets out measurements from ChEMBL document CHEMBL3817814, “Development and Characterization of a Potent Free Fatty Acid Receptor 1 (FFA1) Fluorescent Tracer” (J Med Chem, 2016).

Test [1] concerns the target T1, Free fatty acid receptor 1 (Homo sapiens, UniProt O14842). Put plainly: Agonist activity at human C-terminal eYFP-tagged FFA1 receptor expressed in HEK-293 cells assessed as beta-arrestin2 recruitment incubated for 5 mins by BRET assay relative to TUG-770. Format: cell-based. The following applies: HEK293. (Activated receptors often draw arrestin, which recruitment assays turn into a signal.)

Test [2] addresses T1, Free fatty acid receptor 1. Nature of the test: Agonist activity at eYFP-tagged FFA1 receptor (unknown origin) expressed in human Flp-In T-REX-293 cells measured for 90 secs by Fura-2 AM dye based calcium mobilization assay. Format: functional, cell-based. Put shortly: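 Flp-In T-REx 293 cells with doxycycline-inducible FFA1-eYFP were plated 50,000/well and induced with 100 ng/ml doxycycline 24 h before assay. Cells were Fura-2 AM loaded 45 min, washed three times and kept 15 min in HBSS. […] Mean ± S.E.M., n=3.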

In test [3] the target is T1, Free fatty acid receptor 1. Put plainly: Displacement of 3-(2-Fluoro-4-((2'-methyl-4'-(2-(2-((7-nitrobenzo[c][1,2,5]-oxadiazol-4-yl)amino)ethoxy)ethoxy)-[1,1'-biphenyl]-3-yl)-methoxy)phenyl)propanoic acid from N-terminal NLUC-tagged FFA1 receptor (unknown origin) expressed in human Flp-In T-REX-293 cell membrane coexpressing mGluR5 incubated for 1 hr by equilibrium BRET assay. Format: cell membranes.

For test [4], the target named is T1, Free fatty acid receptor 1. Put plainly: Agonist activity at human C-terminal eYFP-tagged FFA1 receptor expressed in HEK-293 cells assessed as beta-arrestin2 recruitment incubated for 5 mins by BRET assay. The test is classed as cell-based, HEK293.
The target in test [5] is T1, Free fatty acid receptor 1. Put plainly: Binding affinity to N-terminal NLUC-tagged FFA1 receptor (unknown origin) expressed in human Flp-In T-REX-293 cell membrane coexpressing mGluR5 preincubated for 5 mins followed by TUG-905 addition measured after 15 mins by kinetic BRET assay. Format: cell membranes. The essentials: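 Membranes (2.5 µg protein/well) were pre-incubated 5 min at 25 °C with Nano-Glo (1:800 final), and 460/545 nm emission was read every 20 s at 25 °C. After 60 s, tracer (100 nM final) was injected; 5 min later 10 µM unlabeled agonist was injected and reading continued 15 min. Non-specific signal from wells pre-dosed with unlabeled agonist was subtracted, giving koff and kon.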
Background: In BRET a luciferase serves as donor, and the signal depends on an acceptor being close.

Test [6] has as its target T1, Free fatty acid receptor 1. Put plainly: Binding affinity to N-terminal NLUC-tagged FFA1 receptor (unknown origin) expressed in human Flp-In T-REX-293 cell membrane coexpressing mGluR5 incubated for 1 hr by equilibrium BRET assay. The test is classed as cell membranes. The essentials:
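Membranes from NLUC-FFA1 Flp-In T-REx 293 cells (induced 24 h, 100 ng/ml doxycycline) were used at 5 µg protein/well in 50 mM HEPES, 100 mM NaCl, 10 mM CaCl2, 10 mM MgCl2. Varying tracer concentrations, up to 100 nM, were incubated 1 h at 25 °C, with 10 µM unlabeled agonist defining non-specific binding. Nano-Glo (1:800 final) was added, then 460/545 nm emission read after 5 min. Kd came from saturation fits.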

Test [7] concerns the target T1, Free fatty acid receptor 1. Put plainly: Agonist activity at FFA1 receptor (unknown origin) expressed in human […] cells measured for 90 secs by Fura-2 AM dye based calcium mobilization assay relative to TUG-770. The test is classed as functional, cell-based. Put shortly: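 Untagged FFA1 constitutively expressed in N1-FFA1 cells, plated 15,000/well 24 h ahead. Cells loaded 45 min with Fura-2 AM, washed three times, then held 15 min in HBSS. Emission at 510 nm from 340/380 nm excitation was recorded before and for 90 s after compound addition. The peak 340/380 ratio gave concentration-response curves.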
(In general: A change in cytosolic calcium serves as a functional read-out for many receptors and channels.)

Test [8] addresses T1, Free fatty acid receptor 1. Put plainly: Agonist activity at FFA1 receptor (unknown origin) expressed in human […] cells measured for 90 secs by Fura-2 AM dye based calcium mobilization assay. The test is classed as functional, cell-based. Put shortly:
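N1-FFA1 cells constitutively expressing untagged FFA1 were plated 24 h before the assay. They were loaded with Fura-2 AM for 45 min, washed three times, and held 15 min in HBSS. Fura-2 emission at 510 nm (340 or 380 nm excitation) was read before and for 90 s after compound addition. The peak 340/380 ratio gave concentration-response curves for potency.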

T1 sequence (O14842 whole entry): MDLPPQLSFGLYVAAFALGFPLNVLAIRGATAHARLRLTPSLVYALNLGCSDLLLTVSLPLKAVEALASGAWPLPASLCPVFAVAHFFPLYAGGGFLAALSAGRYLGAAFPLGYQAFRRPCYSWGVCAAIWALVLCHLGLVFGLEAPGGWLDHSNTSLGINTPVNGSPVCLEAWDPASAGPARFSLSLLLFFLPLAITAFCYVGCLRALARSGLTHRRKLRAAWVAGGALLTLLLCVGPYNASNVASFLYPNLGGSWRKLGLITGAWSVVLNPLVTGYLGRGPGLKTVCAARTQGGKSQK

Take `Cc1ccccc1-c1cccc(CNc2ccc(CCC(=O)O)cc2)c1`: the Emax (in general, the size of the effect at its maximum, as opposed to the concentration needed) in test [1] is 114%.
`O=C(O)CCc1ccc(C#Cc2cccc(OCCOCCNc3ccc([N+](=O)[O-])c4nonc34)c2)cc1F`: the EC50 (commonly the concentration at which the effect is half-maximal) in test [2] was above 1000 nM.
As for `Cc1ccccc1C#Cc1ccc(CCC(=O)O)cc1`, in test [3], the Ki (commonly the dissociation constant of the complex between target and ligand, obtained from inhibition or displacement) was 631 nM. Moreover, the EC50 in test [4] was 67.6 nM. Also, in test [1], the Emax turned out to be 100%.
With `Cc1cc(OCCOCCNc2ccc([N+](=O)[O-])c3nonc23)ccc1-c1cccc(COc2ccc(CCC(=O)O)c(F)c2)c1`, in test [2], the EC50 is 187 nM. In addition, the Kd – broadly, the free concentration of one partner at which half of the binding sites on the other are occupied at equilibrium, for simple one-to-one binding – in test [5] is 4 nM; in test [6], 7.4 nM.
In the case of `Cc1cc(OCCCS(C)(=O)=O)cc(C)c1-c1cccc(COc2ccc3c(c2)OC[C@H]3CC(=O)O)c1`, the results for the Emax in test [7] and in test [1] were 108% and 89%, respectively.
Take `N#CCc1ccccc1C#Cc1ccc(CCC(=O)O)cc1`: the Emax in test [1] was found to be 95%.
In turn, `O=C(O)CCc1ccc(NCc2cccc(Oc3ccccc3)c2)cc1` [GW9508] had a Ki in test [3] of 219 nM. The Emax in test [1] was 86%.
On to `O=C(O)CCc1ccc(OCc2ccccc2)cc1` [BENZYLOXYPHENYLPROPANOIC ACID], for which the inhibitory constant (Ki) in test [3] was 13800 nM. In addition, the Emax in test [1] was 90%.
The molecule `Cc1cc(Oc2ncc(C(F)(F)F)cc2Cl)ccc1CC1SC(=O)NC1=O` (stereo not drawn) showed a Ki in test [3] of 69.2 nM. Besides, the EC50 in test [4] was 55 nM. For the same molecule, the Emax in test [1] is 95%.
Regarding `CCCCCCCCCCCC(=O)O` [DODECANOATE], the pKb (as a rule, the negative decadic logarithm of the Kb, by convention in mol/L) in test [3] is 4.46. Besides, the values for the EC50 in test [4] and in test [8] were 7940 nM and 759 nM, respectively. Besides, the values for the Emax in test [7] and in test [1] were 116% and 130%, respectively.
